Blank lines part the entries; values can stand above or below the molecule they belong to.
What was measured:
Rattus norvegicus [1] = species: Rattus norvegicus; assay: Activity of rat 3-hydroxyacyl-CoA dehydrogenase S137A mutant
Summary of the method: (§1)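 Rat liver HAD enzymes (wild-type, Asn208Ala, Ser137Ala) were incubated with 3-hydroxyacyl-CoA substrates or fluorinated analogs and NAD⁺ cofactor, so the forward reaction oxidizes the 3-hydroxyl to a keto group while NAD⁺ is reduced to NADH. Kinetic studies derived parameters including Vmax.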

Rattus norvegicus [2] = species: Rattus norvegicus; assay: Activity of rat 3-hydroxyacyl-CoA dehydrogenase N208A mutant; summary of the method: as §1
[3] = substrate: CCC/C=C/C(O)C(F)C(=O)SCCNC(=O)CCNC(=O)[C@H](O)C(C)(C)COP(=O)(O)OP(=O)(O)OC[C@H]1O[C@@H](n2cnc3c(N)ncnc32)[C@H](O)[C@@H]1OP(=O)(O)O; assay: (§2) Activity of rat 3-hydroxyacyl-CoA dehydrogenase; summary of the method: as §1
[4] = substrate: CCC/C=C/C(O)CC(=O)SCCNC(=O)CCNC(=O)[C@H](O)C(C)(C)COP(=O)(O)OP(=O)(O)OC[C@H]1O[C@@H](n2cnc3c(N)ncnc32)[C@H](O)[C@@H]1OP(=O)(O)O; assay: as §2; summary of the method: as §1
[5] = substrate: CCCCCC(O)CC(=O)SCCNC(=O)CCNC(=O)[C@H](O)C(C)(C)COP(=O)(O)OP(=O)(O)OC[C@H]1O[C@@H](n2cnc3c(N)ncnc32)[C@H](O)[C@@H]1OP(=O)(O)O; assay: as §2; summary of the method: as §1
[6] = substrate: CCCCCC(O)C(F)C(=O)SCCNC(=O)CCNC(=O)[C@H](O)C(C)(C)COP(=O)(O)OP(=O)(O)OC[C@H]1O[C@@H](n2cnc3c(N)ncnc32)[C@H](O)[C@@H]1OP(=O)(O)O; assay: as §2; summary of the method: as §1

Molecule: CCCCCC(O)CC(=O)SCCNC(=O)CCNC(=O)[C@H](O)C(C)(C)COP(=O)(O)OP(=O)(O)OC[C@H]1O[C@@H](n2cnc3c(N)ncnc32)[C@H](O)[C@@H]1OP(=O)(O)O (some centres not stated)
Km (Rattus norvegicus [2]): 46.8 µM
Vmax (Rattus norvegicus [2]): 0.28 µmol/min/mg

B1: Peroxisomal multifunctional enzyme type 2 (Rattus norvegicus), P97852 (protein)
chain: MASPLRFDGRVVLVTGAGGGLGRAYALAFAERGALVVVNDLGGDFKGVGKGSSAADKVVEEIRRRGGKAVANYDSVEAGEKLVKTALDTFGRIDVVVNNAGILRDRSFSRISDEDWDIIQRVHLRGSFQVTRAAWDHMKKQNYGRIIMTASASGIYGNFGQANYSAAKLGLLGLANTLVIEGRKNNIHCNTIAPNAGSRMTETVMPEDLVEALKPEYVAPLVLWLCHESCEENGGLFEVGAGWIGKLRWERTLGAIVRKRNQPMTPEAVRDNWVKICDFSNASKPKSIQESTGGIIEVLHKIDSEGISQNHTGQVASADASGFAGVVGHKLPSFSSSYTELQCIMYALGVGASVKNPKDLKFVYEGSADFSCLPTFGVIVAQKSLMSGGLAEVPGLSINFAKVLHGEQYLELYKPLPRSGELKCEAVIADILDKGSGIVIVMDVYSYSGKELICYNQFSVFVVGSGGFGGKRTSEKLKAAVAVPSRPPDAVLRDTTSLNQAALYRLSGDSNPLHIDPSFASIAGFEKPILHGLCTFGFSARHVLQQFADNDVSRFKAIKVRFAKPVYPGQTLQTEMWKEGNRIHFQTKVQETGDIVISNAYVDLVPTSGVSAQTPSEGGALQSALVFGEIGRRLKDVGREVVKKVNAVFEWHITKNGNVAAKWTIDLKNGSGEVYQGPAKGSADTTITISDEDFMEVVLGKLNPQNAFFSGRLKARGNIMLSQKLQMILKDYAKL
Km [3]: 46.8 µM
Vmax [3]: 11.7 µmol/min/mg
Km [4]: 20 µM
Vmax [4]: 21.8 µmol/min/mg
Km [5]: 34.6 µM
Vmax [5]: 10.5 µmol/min/mg
Km [6]: 69.3 µM

Other lines, results leading:

Km (Rattus norvegicus [1]): 53.2 µM
Vmax (Rattus norvegicus [1]): 0.46 µmol/min/mg
Km (Rattus norvegicus [2]): 49.6 µM
Vmax (Rattus norvegicus [2]): 1.08 µmol/min/mg
Molecule: CCC/C=C/C(O)CC(=O)SCCNC(=O)CCNC(=O)[C@H](O)C(C)(C)COP(=O)(O)OP(=O)(O)OC[C@H]1O[C@@H](n2cnc3c(N)ncnc32)[C@H](O)[C@@H]1OP(=O)(O)O (some centres not stated)

Km (Rattus norvegicus [1]): 55.7 µM
Vmax (Rattus norvegicus [1]): 0.17 µmol/min/mg
Km (Rattus norvegicus [2]): 44.9 µM
Vmax (Rattus norvegicus [2]): 0.1 µmol/min/mg
Molecule: CCC/C=C/C(O)C(F)C(=O)SCCNC(=O)CCNC(=O)[C@H](O)C(C)(C)COP(=O)(O)OP(=O)(O)OC[C@H]1O[C@@H](n2cnc3c(N)ncnc32)[C@H](O)[C@@H]1OP(=O)(O)O (some centres not stated)
